Consider three compounds from ChEMBL document CHEMBL1158747, “Cyclic peptides of the nocardamine class from a marine-derived bacterium of the genus Streptomyces” (J Nat Prod, 2005).

Values after ≈ are worked out from the molar mass of the structure shown. Active and inactive are the calls of the source. No cut-off for these calls is given here.

One assay concerns Bacillus subtilis. Kind of assay: Antibacterial activity against Bacillus subtilis ATCC 6633 at 200 ug/mL. The assay is classed as functional, organism-based.
The next assay has as its system Candida albicans. Kind of assay: Antifungal activity against Candida albicans ATCC 10231 at 200 ug/mL. In kind it is functional, organism-based.
Assay [1] in a line: Inhibition of Staphylococcus aureus sortase B. The gist of the method:
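Recombinant sortase B enzyme; inhibition given as EC50 in µg/mL.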

Another assay concerns Staphylococcus aureus. Kind of assay: Antibacterial activity against Staphylococcus aureus ATCC 6538 at 200 ug/mL. The assay is classed as functional, organism-based.
Another assay concerns Micrococcus luteus. Nature of the assay: Antibacterial activity against Micrococcus luteus ATCC 10240 at 200 ug/mL. In kind it is functional, organism-based.
The subject of another assay is Escherichia coli. Kind of assay: Antibacterial activity against Escherichia coli ATCC 11775 at 200 ug/mL. In kind it is functional, organism-based.
Another assay concerns Salmonella typhimurium. Kind of assay: Antibacterial activity against Salmonella Typhimurium ATCC 14028 at 200 ug/mL. In kind it is functional, organism-based. As to conditions: Salmonella enterica subsp. enterica serovar Typhimurium.
The next assay relates to Proteus vulgaris. Kind of assay: […] activity against Proteus vulgaris ATCC 3851 at 200 ug/mL. The assay is classed as functional, organism-based.
The test system of assay [2] is Trichophyton mentagrophytes. Kind of assay: Antifungal activity against Trichophyton mentagrophytes IFO 40996 at 200 ug/mL. The assay is classed as functional, organism-based.
For a further assay, the system named is Klebsiella pneumoniae. Nature of the assay: Antibacterial activity against Klebsiella pneumoniae ATCC 10031 at 200 ug/mL. The assay is classed as functional, organism-based.
The next assay has as its system Trichophyton rubrum. Kind of assay: Antifungal activity against Trichophyton rubrum IFO 6204 at 200 ug/mL. In kind it is functional, organism-based.

Regarding `O=C1CCC(=O)NCCCCCN(O)C(=O)CCC(=O)NCCCCCN(O)C(=O)CCC(=O)NCCCCCN1` [DEHYDROXYNOCARDAMINE], the result with Bacillus subtilis, in the assay with Candida albicans, with Staphylococcus aureus, in the assay with Micrococcus luteus, in the assay on Escherichia coli and in the assay with Salmonella typhimurium was inactive. In addition, the outcome (in the assay on Proteus vulgaris; in assay [2]; in the assay on Klebsiella pneumoniae; in the assay with Trichophyton rubrum) was inactive. Also, the EC50 in [1] was 88.3 µg/mL (≈ 151 µM).

As for `O=C1CCC(=O)N(O)CCCCCNC(=O)CCC(=O)N(O)CCCCNC(=O)CCC(=O)N(O)CCCCCN1` [DESMETHYLENYLNOCARDAMINE], the outcome in the assay with Bacillus subtilis, in the assay with Candida albicans, in the assay with Staphylococcus aureus, with Micrococcus luteus, in the assay with Escherichia coli and in the assay with Salmonella typhimurium was inactive. Further, the result (in the assay on Proteus vulgaris; in [2]; in the assay with Klebsiella pneumoniae; in the assay with Trichophyton rubrum) was inactive. In addition, in assay [1], the EC50 worked out at 126.4 µg/mL (≈ 215 µM).

For the compound `O=C1CCC(=O)N(O)CCCCCNC(=O)CCC(=O)N(O)CCCCCNC(=O)CCC(=O)N(O)CCCCCN1` [NOCARDAMINE], the result in the assay with Bacillus subtilis, with Candida albicans, with Staphylococcus aureus, in the assay with Micrococcus luteus, with Escherichia coli and in the assay with Salmonella typhimurium was inactive. For the same compound, the outcome (with Proteus vulgaris; in [2]; in the assay with Klebsiella pneumoniae; in the assay with Trichophyton rubrum) was inactive. Further, the concentration for a half-maximal effect (EC50) in assay [1] is more than 200 µg/mL.
